Runt-SMMHC FRET: inhibitors of RUNX1 Runt–CBFb-SMMHC binding, primary screen, biochemical, FRET, Cerulean-Runt, Venus-CBFb-SMMHC, uHTS. Runt-related transcription factor 1 (Homo sapiens) + Core-binding factor subunit beta …. Cerulean-Runt/Venus-CBFb-SMMHC FRET ratio 530/480, 1 h. inhibition, % at 20 µM. 220,000 tested, 0.74% active. AID 1434, 2008;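 active = mean inhibition across duplicate retests at 20 µM reaching about 50%, limit read from the data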;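 also: 0% = DMSO wells and 100% = wells with excess untagged CBFb-SMMHC; inhibitors lower the FRET ratio by blocking Runt binding to CBFb-SMMHC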
Target sequence (Q01196 whole entry, looked up): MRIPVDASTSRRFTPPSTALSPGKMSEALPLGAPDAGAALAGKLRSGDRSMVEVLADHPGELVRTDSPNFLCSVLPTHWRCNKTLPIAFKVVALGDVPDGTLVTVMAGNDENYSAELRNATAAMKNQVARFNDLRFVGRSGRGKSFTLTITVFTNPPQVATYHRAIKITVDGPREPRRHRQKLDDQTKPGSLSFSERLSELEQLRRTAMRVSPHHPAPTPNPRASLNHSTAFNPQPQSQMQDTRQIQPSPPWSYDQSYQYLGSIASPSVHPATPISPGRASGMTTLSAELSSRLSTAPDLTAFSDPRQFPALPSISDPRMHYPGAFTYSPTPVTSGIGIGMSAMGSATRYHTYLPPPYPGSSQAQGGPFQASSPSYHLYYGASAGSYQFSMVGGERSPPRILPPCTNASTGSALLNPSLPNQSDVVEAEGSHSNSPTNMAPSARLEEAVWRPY
Target sequence (Q13951 whole entry, looked up): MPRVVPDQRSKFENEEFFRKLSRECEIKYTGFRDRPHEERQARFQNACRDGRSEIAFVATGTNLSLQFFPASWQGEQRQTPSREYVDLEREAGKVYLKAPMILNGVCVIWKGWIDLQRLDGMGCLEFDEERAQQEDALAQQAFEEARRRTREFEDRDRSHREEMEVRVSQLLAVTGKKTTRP
Tb hexokinase: Trypanosoma brucei hexokinase 1 inhibitors, primary screen, biochemical, G6PDH-coupled NADH absorbance, MLSCN library; 220,000 tested, 0.11% active; hexokinase 1 [Trypanosoma brucei]; AID 1430, 2008; inhibition, % at 10 µM; recombinant TbHK1, G6PDH-coupled NADH A340;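 active = inhibition of 50% or more in the single-dose primary screen; inactive = inhibition below 50%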
Runt-CBFb FRET: inhibitors of RUNX1 Runt–CBFb binding, primary screen, biochemical, FRET, Cerulean-Runt, Venus-CBFb, uHTS; Cerulean-Runt/Venus-CBFb FRET ratio 530/480, 1 h; 220,000 tested, 0.46% active; inhibition, % at 20 µM; Runt-related transcription factor 1 (Homo sapiens) + Core-binding factor subunit beta …;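 active = inhibition over about 50% at 20 µM in the single-dose screen, limit read from the data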;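 also: 0% = DMSO wells and 100% = excess unlabeled CBFb competitor control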
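Reagent – Venus-CBFb binding partner, 100 nM · Assay system – Cerulean-tagged RUNX1 Runt domain (FRET donor) fusion protein · Input – 100 nM per protein · Incubation – two 1 h room-temperature incubations shielded from light · Measured by – FRET fluorescence · Medium – Tris buffer pH 7.5 with salts and BSA · Benchmarks – unlabeled CBFb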
Hck Nef HTS: inhibitors of Nef-activated human Hck kinase, primary screen, biochemical, Z-Lyte FRET, 384-well, Hck-YEEI | 220,000 tested, 0.68% active | Recombinant Hck-YEEI plus Nef, Z-Lyte FRET kinase assay | inhibition, % at 20 µM | Tyrosine-protein kinase HCK (Homo sapiens), P08631;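 active = Hck-Nef kinase inhibition above about 50%, limit read from the data; inactive = inhibition below that limit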;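 also: 0% = DMSO with Hck plus Nef and 100% = Hck alone without Nef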
p97 ATPase inh: inhibitors of human p97 ATPase, primary screen, biochemical. Transitional endoplasmic reticulum ATPase (Homo sapiens), P55072. recombinant p97 ATPase, Kinase-Glo ATP luminescence, 3 h. inhibition, % at 8 µM. 220,000 tested, 0.42% active. AID 1481, 2009; in the data active = inhibition above about 15%;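 also: 0% = DMSO vehicle and 100% = wells lacking enzyme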
RanGTP-Impb inh: inhibitors of RanGTP-importin-beta interaction, primary screen, biochemical, FRET, CFP-Ran, YFP-importin-beta, homogeneous | Ran GTPase (GTP-bound) - importin-beta complex | inhibition, % (concentration not given with the values) | cell-free CFP-Ran/YFP-importin-beta FRET ratio | AID 2216, 2009 | 300,000 tested, 1.1% active;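 active = more than half of the replicate wells show a fall in the fluorescence ratio signal beyond about 16%, limit read from the data, passing the limit was not always enough; inconclusive = exactly half of the replicate wells pass the set limit; inactive = fewer than half of replicates pass the limit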;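 also: 0% = DMSO wells and 100% = Ran loaded with GDP instead of GTP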
* hit, by the source's call; ? = inconclusive; · = not tested or not shown. The list is not random: actives were taken first. Their share in the collection is about 2.1%.

SMILES	Runt-SMMHC FRET	Tb hexokinase	Runt-CBFb FRET	Hck Nef HTS	p97 ATPase inh	RanGTP-Impb inh
Cc1ccc(C2=N/C(=C\N(C)C)C(=O)O2)cc1	-1	-72	0	4	2	17*
CC(=O)Nc1ccc(S(=O)(=O)Nc2nc3ccccc3nc2Sc2nncn2C)cc1	72*	-21	48	2	-6	36*
COc1cccc(C(c2c(C)[nH]n(-c3ccccc3)c2=O)c2c(C)[nH]n(-c3ccccc3)c2=O)c1O	·	·	·	·	·	2
Oc1oc(-c2ccccc2)nc1C=Nc1cccc2ccccc12	9	-7	1	0	2	27*
CC(=O)c1cc2c(O)c(O)ccc2o1	2	-11	6	4	0	0
Cc1ccccc1NS(=O)(=O)c1ccc(C(=O)NCC(c2ccco2)N2CCCCC2)cc1 (configuration not stated)	·	·	·	·	·	3
CN1CCc2c(sc3c2C(=O)NC(c2ccc4c(c2)OCO4)N3)C1 (configuration not stated)	152*	·	125*	·	·	41*
Cc1cc(-n2c(C)cc(C(=O)CSc3ncnc4ccccc34)c2C)no1	110*	-5	34	5	4	0
Cc1cccc(/C(N)=N/OC(=O)N2CCOCC2)c1	0	-1	0	-1	-6	0
CCN1CCN(C(=O)CSc2cc(=O)n(CC)c3ccccc23)CC1	-1	-9	-1	0	3	37*
Cc1ccc(NC(=O)CSC2=C(C#N)C(c3ccco3)C3=C(CCCC3=O)N2)cc1 (configuration not stated)	0	1	3	-2	4	?
N=c1c(C(=O)NCCN2CCOCC2)cc2c(=O)n3ccccc3nc2n1CCc1ccccc1	·	·	·	·	·	156*
O=c1c2c([nH]c3ccccc13)CCC2	·	·	·	·	·	0
N=c1c(C(=O)NCc2ccccc2)cc2c(=O)n3ccccc3nc2n1CCCN1CCOCC1	40	·	58*	·	·	·
COC(=O)C1=CN(c2ccc(Cl)cc2)C=C(C(=O)OC)C1c1ccc([N+](=O)[O-])cc1	·	·	·	·	·	-4
O=C(Cc1ccccc1)N/N=C/c1cc(Br)cc(Cl)c1O	92*	3	28	5	3	18*
CCOC(=O)C1CCN(C(=O)C2COc3ccccc3O2)CC1 (configuration not stated)	·	·	·	·	·	-3
NNc1nc2sc3c(c2c(=O)n1Cc1ccccc1)CCC3	-7	-5	22	35	-4	-4
Cc1ccc(CNC(=O)c2ccccc2NC(=O)CN2CC(C)OC(C)C2)cc1 (configuration not stated)	·	·	·	·	·	2
Cc1nnc(Sc2c(N)n(C)c(=O)[nH]c2=O)s1	5	-2	-1	0	0	19*
CC[C@H](C)[C@H](NC(=O)OCc1ccccc1)C(=O)OCC(=O)Nc1ccc(N2CCOCC2)cc1	·	·	·	·	·	3
COC(=O)c1ccc2c(c1)N(C)S(=O)(=O)c1cnc(SCC(=O)C(C)(C)C)nc1-2	-2	-4	0	-6	-7	?
CCNC(=O)/C(C#N)=C/c1c(N2CCN(Cc3ccc4c(c3)OCO4)CC2)nc2c(C)cccn2c1=O	63*	-16	50*	4	5	9
O=c1c2ccccc2sn1-c1ccc(S(=O)(=O)N2CCCCC2)cc1	·	3	·	0	3	6
CCn1c(=S)sc2c(=O)n(CC(=O)NCCCc3ccccc3)c(C)nc21	·	·	·	·	·	3
SMILES	Runt-SMMHC FRET	Tb hexokinase	Runt-CBFb FRET	Hck Nef HTS	p97 ATPase inh	RanGTP-Impb inh
Cc1ccc(-c2ccc(NC(=O)C3C4C=CC(C4)C3C(=O)O)cc2)o1 (configuration not stated)	5	0	8	2	0	30*
CC1=NN(C(=O)COc2ccc(C)c(C)c2)C(O)(c2ccccc2)C1 (configuration not stated)	1	6	1	3	-6	22*
CCCCN1C=C(C(=O)OC)C(c2ccccc2C(F)(F)F)C(C(=O)OC)=C1	62*	-2	67*	-9	5	94*
Cc1cc(N2C(=O)C(O)=C(C(=O)c3cc4ccccc4o3)C2c2ccc(Br)cc2)no1 (configuration not stated)	·	·	·	·	·	47*
CCOC(=O)c1c(S(=O)(=O)N2CCCCC2C)c(C)n(C)c1C (configuration not stated)	·	·	·	·	·	3
COc1ccc(NC(=O)CCCN2C(=O)C3CC=CCC3C2=O)cc1 (configuration not stated)	·	·	·	·	·	-1
O=C(NNc1cc(N2CCOCC2)nc(N2CCOCC2)n1)c1ccc(Cl)c(Cl)c1	3	1	1	1	3	134*
O=C1NN(c2ccccc2)C(=O)/C1=C/c1ccc(-c2ccc(Cl)c(C(=O)O)c2)o1	8	0	7	33	6	5
COc1cc(/C=N/N2C(=O)CSC2=S)cc(Br)c1O	-39	-24	5	76*	-3	·
CCOC(=O)C1=C(O)/C(=C/c2ccc(C)o2)SC1=NC(=O)c1ccccc1C	·	-4	·	55*	6	·
O=C(O/N=C1\CCS(=O)(=O)c2sccc21)C1CC1	2	1	0	14	1	101*
O=C(c1ccncc1)N1CCN(c2ccc(F)cc2)CC1	-1	0	2	1	0	6
Cc1c(O)ccc2c(CC(=O)N[C@@H](Cc3c[nH]c4ccccc34)C(=O)O)cc(=O)oc12	·	·	·	·	·	21*
CCOC(=O)c1sc2c(c1C)C(c1cccs1)C1=C(CCCC1=O)N2 (configuration not stated)	111*	-4	99*	17	3	?
O=C(O)c1cnn(-c2nc(-c3cccc([N+](=O)[O-])c3)cs2)c1C(F)(F)F	·	·	·	·	·	2
Nc1nc(N)c(N=Nc2ccc(SCC(=O)O)cc2)c(=O)[nH]1	2	-13	12	5	5	44*
COc1ccc(-c2ccc(-c3noc(-c4ccccc4OC)n3)c(OC)n2)cc1	44	-15	14	3	5	35*
CC(=O)c1cc(C#N)c(SCc2ccc([N+](=O)[O-])cc2)nc1C	-6	-10	0	22	0	6
CC(=O)Nc1ccc(S(=O)(=O)NCCCN2CCN(Cc3ccccc3)CC2)cc1Cl	-6	-3	2	14	3	2
CC(C)OCCCn1c(=NC(=O)c2cccs2)c(C#N)cc2c(=O)n3ccccc3nc21	81*	-1	77*	23	-5	103*
CCCCN(CCCC)c1nc2ccccc2nc1NS(=O)(=O)c1ccc(NC(C)=O)cc1	70*	-22	20	4	1	3
Brc1ccccc1-c1csnn1	3	6	-2	2	2	-2

Source: PubChem BioAssay
